The text below walks through data of article PMC5866228 (Journal of natural products, 2018).

Data set [1] addresses T1, purified porcine brain tubulin (Sus scrofa, UniProt P02554). Description: Tubulin polymerization, turbidimetric at 340 nm. Type of data set: biochemical. The following applies: 5 μM compound, tubulin 2 mg/mL, 37°C. In short, it runs like this: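 Test compound at 5 μM, a reference taccalonolide at 5−20 μM, or vehicle (1% EtOH). Samples were prepared on ice, then warmed to 37 °C to start polymerization. Rate and extent were followed turbidimetrically at 340 nm.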

Another data set can be described thus: Initial dose tolerance. Type of data set: in vivo, mice. The following applies: systemic (ip), drug-sensitive or -resistant xenograft models.
Data set [2] has as its system NCI/ADR-RES drug-resistant xenograft. Type of data set: in vivo. The following applies: for days with statistically significant effects vs paclitaxel-treated tumors / tumor growth following the first drug administration on day 0: intratumoral; for first day of statistically significant difference vs vehicle-treated tumors: intratumoral 20 μg on days 0, 3, 6, 10, 14, two-way ANOVA, Tukey; for persistence of antitumor efficacy after the final dose: intratumoral injection, paclitaxel-resistant tumor; for tumor growth following the first drug administration on day 0: 20 μg 21 or 26, 40 μg paclitaxel.

The conditions of data set [3]: compared to 3; cited from earlier work.
For data set [4] the following is noted: plasma / in vivo; cited from earlier work.
Data set [5] concerns HeLa cervical cancer cell line. The settings on record: cited from earlier work.
Data set [6] addresses T1, purified porcine brain tubulin. The settings on record: cited from earlier work.
The test system of data set [7] is NCI/ADR-RES drug-resistant xenograft. The settings on record: systemic administration; no reference given; cited from earlier work.
For data set [8] the following is noted: aqueous conditions; cited from earlier work.
Data set [9] in a line: Hydrolytic stability in aqueous solution. Type of data set: physicochemical. The settings on record: 10 mg in 1:1 EtOH-PBS, 36 h, room temperature. The method in brief: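 Test compound stirred in 1× PBS–EtOH; the mixture was then vacuum-dried and extracted with CH3CN. The hydrolysis product was isolated by semipreparative C18 HPLC eluted with 60−100% CH3CN/H2O containing 0.1% formic acid. Isolated yield was the read-out.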

Where “and” joins values, the source holds several entries; their conditions need not be identical. Equal entries are not always repeated. Entries after “also recorded” stand apart in the source; their conditions may differ.

T1 sequence (P02554 whole entry): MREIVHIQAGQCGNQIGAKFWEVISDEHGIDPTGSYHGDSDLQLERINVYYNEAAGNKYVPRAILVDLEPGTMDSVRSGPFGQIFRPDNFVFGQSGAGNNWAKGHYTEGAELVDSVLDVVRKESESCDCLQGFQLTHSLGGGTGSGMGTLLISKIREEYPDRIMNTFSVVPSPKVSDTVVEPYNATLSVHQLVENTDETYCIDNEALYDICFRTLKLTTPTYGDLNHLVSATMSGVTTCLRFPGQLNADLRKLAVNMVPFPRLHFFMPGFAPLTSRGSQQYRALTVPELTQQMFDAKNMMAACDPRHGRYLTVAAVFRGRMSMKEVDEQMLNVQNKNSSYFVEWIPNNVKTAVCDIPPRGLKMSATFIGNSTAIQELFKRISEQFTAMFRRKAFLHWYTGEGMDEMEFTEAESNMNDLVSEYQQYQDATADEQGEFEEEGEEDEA
T1 sequence (P02550 whole entry partner): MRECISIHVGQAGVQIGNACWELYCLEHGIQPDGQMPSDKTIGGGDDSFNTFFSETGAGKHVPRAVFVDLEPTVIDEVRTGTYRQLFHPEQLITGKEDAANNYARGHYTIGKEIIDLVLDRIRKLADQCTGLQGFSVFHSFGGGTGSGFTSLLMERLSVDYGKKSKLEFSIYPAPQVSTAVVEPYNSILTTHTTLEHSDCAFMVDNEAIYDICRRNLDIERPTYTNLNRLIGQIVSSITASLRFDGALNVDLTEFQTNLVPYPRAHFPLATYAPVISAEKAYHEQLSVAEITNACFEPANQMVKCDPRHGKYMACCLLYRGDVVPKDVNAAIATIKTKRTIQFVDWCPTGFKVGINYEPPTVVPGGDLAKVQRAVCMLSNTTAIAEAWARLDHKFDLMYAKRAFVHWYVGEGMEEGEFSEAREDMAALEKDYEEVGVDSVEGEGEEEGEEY

`CC(=O)O[C@H]1[C@H]2[C@H]([C@@H]3[C@@H](OC(=O)CC(C)C)[C@@H]4[C@H]([C@H](C)[C@H]5O[C@]56OC(=O)[C@@](C)(O)[C@]46C)[C@@]3(C)[C@H]1OC(C)=O)[C@@H](O)C(=O)[C@H]1C[C@@H]3O[C@@H]3[C@H](OC(C)=O)[C@]21C` [Compound 21]: the “extent of tubulin polymerization compared with 4” value (shortened to “extent … compared with 4”) in data set [1] is given as “greater extent of tubulin polymerization than equivalent concentrations of 4”. Moreover, the “antitumor effects during MTD evaluations” value in “Initial dose tolerance” is given as “lack of observable antitumor effects”. In addition, in data set [2] (31 days after the final dose, intratumoral 20 μg), the “first day on which a tumor reached 1,500 mm^3” value is 45 days. Besides, in [2], the “days with statistically significant effects vs paclitaxel-treated tumors” value lay within 12 to 14 days, the “first day of statistically significant difference vs vehicle-treated tumors” value amounted to 10 days, the “persistence of antitumor efficacy after the final dose” value is given as “at least 30 days” and the “tumor growth following the first drug administration on day 0” value was “abruptly slowed”.

As for `CC(=O)O[C@H]1[C@H]2[C@H]([C@@H]3[C@@H](O)[C@@H]4[C@H]([C@H](C)[C@H]5O[C@]56OC(=O)[C@@](C)(O)[C@]46C)[C@@]3(C)[C@H]1OC(C)=O)[C@@H](O)C(=O)[C@H]1C[C@@H]3O[C@@H]3[C@H](OC(C)=O)[C@]21C` [Compound 4, taccalonolide AJ], the microsomal clearance result in data set [3] is listed as “higher microsomal clearance; also recorded: increased rate of microsomal clearance as compared to 3”. The half-life result in data set [4] is “lower in vivo half-life; also recorded: shorter plasma half-life”.

With `CC(=O)O[C@H]1[C@H]2[C@H]([C@@H]3[C@@H](OC(=O)C(C)C)[C@@H]4[C@H]([C@H](C)[C@H]5O[C@]56OC(=O)[C@@](C)(O)[C@]46C)[C@@]3(C)[C@H]1OC(C)=O)[C@@H](O)C(=O)[C@H]1C[C@@H]3O[C@@H]3[C@H](OC(C)=O)[C@]21C` [Compound 20], the “extent … compared with 4” value in data set [1] is “comparable levels of tubulin polymerization compared to an equivalent concentration of 4”. The “antitumor effects during MTD evaluations” value in “Initial dose tolerance” is “lack of observable antitumor effects”.

As to `CC(=O)O[C@H]1[C@H]2[C@H]([C@@H]3[C@@H](O)[C@@H]4[C@H]([C@H](C)[C@H]5O[C@]56OC(=O)[C@@](C)(O)[C@]46C)[C@@]3(C)[C@H]1OC(C)=O)[C@@H](OC(=O)C(C)(C)C)C(=O)[C@H]1C[C@@H]3O[C@@H]3[C@H](OC(C)=O)[C@]21C` [Compound 27], in [1], the “extent … compared with 4” value is “comparable levels of tubulin polymerization compared to an equivalent concentration of 4”.

Regarding `CC(=O)O[C@@H]1[C@H]2[C@H]3[C@H]([C@H](OC(C)=O)[C@H](OC(C)=O)[C@]2(C)[C@H]2[C@H](C)[C@H]4O[C@]45OC(=O)[C@@](C)(O)[C@]5(C)[C@H]12)[C@]1(C)[C@H](C[C@@H]2O[C@@H]2[C@@H]1OC(C)=O)C(=O)[C@@H]3O` [Compound 3, taccalonolide AF], in [5], the “potency relative to 1” value is listed as “over 200 fold”. Further, the “effect on polymerization of purified tubulin” value in data set [6] is given as “directly stimulates the polymerization of purified tubulin”. Also, the “efficacy in the taxane-resistant model” value in data set [7] is on record as “has efficacy in this taxane-resistant model with systemic administration”. Further, the “hydrolysis of C-15 acetoxy group” value in data set [8] was “readily hydrolyzed to generate 4 under aqueous conditions”.

Regarding `CC(=O)O[C@H]1C(=O)[C@@]2(C)[C@H]([C@H](OC(=O)c3ccccc3)[C@]3(O)C[C@H](OC(=O)[C@H](O)[C@@H](NC(=O)c4ccccc4)c4ccccc4)C(C)=C1C3(C)C)[C@]1(OC(C)=O)CO[C@@H]1C[C@@H]2O` [paclitaxel, reference compound], the “tumor growth rate compared with vehicle up to day 14” value in data set [2] (intratumoral 40 μg) is given as “not different statistically”. Also, the “tumor growth following the first drug administration on day 0” value in data set [2] is given as “unaffected”.

For the compound `CC(=O)O[C@H]1[C@H]2[C@H]([C@@H]3[C@@H](OC(=O)C4CC4)[C@@H]4[C@H]([C@H](C)[C@H]5O[C@]56OC(=O)[C@@](C)(O)[C@]46C)[C@@]3(C)[C@H]1OC(C)=O)[C@@H](O)C(=O)[C@H]1C[C@@H]3O[C@@H]3[C@H](OC(C)=O)[C@]21C` [Compound 19], the “extent … compared with 4” value in data set [1] was “comparable levels of tubulin polymerization compared to an equivalent concentration of 4”. Besides, in “Initial dose tolerance”, the “antitumor effects during MTD evaluations” value is “lack of observable antitumor effects”.

As to `CC(=O)O[C@H]1[C@H]2[C@H]([C@@H]3[C@@H](OC(=O)c4ccc5c(c4)C(=O)c4ccccc4C5=O)[C@@H]4[C@H]([C@H](C)[C@H]5O[C@]56OC(=O)[C@@](C)(O)[C@]46C)[C@@]3(C)[C@H]1OC(C)=O)[C@@H](O)C(=O)[C@H]1C[C@@H]3O[C@@H]3[C@H](OC(C)=O)[C@]21C` [Compound 24], the “hydrolysis to 4, yield” value in data set [9] was 67.4% and 67%.

On to `CC(=O)O[C@H]1[C@H]2[C@H]([C@@H]3[C@@H](O)[C@@H]4[C@H]([C@H](C)[C@H]5O[C@]56OC(=O)[C@@](C)(O)[C@]46C)[C@@]3(C)[C@H]1OC(C)=O)[C@@H](OC(=O)CC(C)C)C(=O)[C@H]1C[C@@H]3O[C@@H]3[C@H](OC(C)=O)[C@]21C` [Compound 26], for which the “extent … compared with 4” value in data set [1] is recorded as “greater extent of tubulin polymerization than equivalent concentrations of 4”. Also, the “antitumor effects during MTD evaluations” value in the data set “Initial dose tolerance” is reported as “lack of observable antitumor effects”. Besides, the “growth of tumors with smaller initial volumes (130 – 233 mm^3)” value in [2] (four tumors, intratumoral 20 μg) is “did not increase in size even by day 54”. In [2], the “days with statistically significant effects vs paclitaxel-treated tumors” value is 12 to 14 days, the “first day of statistically significant difference vs vehicle-treated tumors” value is 12 days, the “persistence of antitumor efficacy after the final dose” value is recorded as “at least 30 days” and the “tumor growth following the first drug administration on day 0” value is given as “abruptly slowed”.

Consider `CC(=O)O[C@H]1[C@H]2[C@H]([C@@H]3[C@@H](OC(=O)C(C)(C)C)[C@@H]4[C@H]([C@H](C)[C@H]5O[C@]56OC(=O)[C@@](C)(O)[C@]46C)[C@@]3(C)[C@H]1OC(C)=O)[C@@H](O)C(=O)[C@H]1C[C@@H]3O[C@@H]3[C@H](OC(C)=O)[C@]21C` [Compound 22], for which the “antitumor effects during MTD evaluations” value in “Initial dose tolerance” is listed as “lack of observable antitumor effects”.
